# Results: ChEMBL document CHEMBL4425127 (J Med Chem, 2016)
# Calls of active or inactive are those of the source. The rule behind the calls is not given here.
# System: Neuraminidase (Influenza A virus (strain A/Udorn/307/1972 H3N2)), P0DOF9 [E119V,I222L]
# Assay: Binding affinity to zanamivir/oseltamivir resistant recombinant Influenza A virus (A/Moscow/10/99(H3N2)) Neuraminidase N2 E119V/I222L double mutant expressed in baculovirus infected insect cells at 100 to 1000 nM measured up to 160 sec by surface plasmon resonance analysis
# Outline: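 NA covalently immobilised on CM5 chip by amine coupling. Analyte passed over at several concentrations in running buffer. BSA served as negative control protein. Constants from a steady-state affinity model; triplicate experiments.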
structure (smiles),measurement,value
COCCOCCOCCOCCOCCOCCOCCOCCOCCOCc1cn(CC(Cn2cc(COCCOCCOCCOCCOCCOCCOCCOCCOCCOC)nn2)(Cn2cc(COCCOCCOCCOCCOCCOCCOCCOCCOCCOC)nn2)Cn2cc(COCCOCCOCCOCCOCCOCCOCCOCCOCCOC)nn2)nn1,Activity,inactive
